ChEMBL document CHEMBL5260851, “Iodinated Choline Transport-Targeted Tracers” (J Med Chem, 2020)
pIC50: −log10 of the molar value.

Legend:
[1] = Cytotoxicity against human BJ cells; type: toxicity, cell-based
[2] = Displacement of [3H]-choline from choline transporter in human PC-3 cells preincubated with [3H]-choline for 15 mins followed by compound addition and measured after 60 mins; type: cell-based
[3] = Cytotoxicity against human MRC5 cells; type: toxicity, cell-based
[4] = Displacement of [3H]-choline from choline transporter in human U-87 MG cells preincubated with [3H]-choline for 15 mins followed by compound addition and measured after 60 mins; type: cell-based
Method in brief: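 PC-3 cells were grown in F12 Ham with 10% FBS, 0.25% bicarbonate and pen/strep; U-87 MG cells in DMEM with 10% FBS, 0.1 mM NEAA and 1.0 mM pyruvate; both at 37 °C, 5% CO2, used at 70–90% confluence. [3H]choline was added in Tris uptake buffer (pH 7.4), then compound in triplicate over 10 concentrations; readout was radioactivity per g of protein (BCA), with IC50 from a sigmoidal fit.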

[5] = Stability in human plasma assessed as parent compound remaining at 2 uM after 2 hrs by RF-MS analysis; type: ADME, cell-free; conditions: read-out: Stability
Method in brief: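 Compound at 2 μM final (DMSO ≤0.1%) incubated in human plasma at 37 °C, sampled at 0, 15, 30, 60 and 120 min. Quenched with ACN–methanol (2:1) and measured by RapidFire-MS/MS (ESI+, MRM). The value is the percent of parent remaining.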

[6] = Stability in human liver microsomes assessed as parent compound remaining at 2 uM after 60 mins in presence of NADPH generating system by RF-MS analysis; type: ADME, Microsome; conditions: read-out: Stability
Method in brief: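 Compound at 2 μM with human liver microsomes (0.5 mg·mL⁻¹) and an NADPH-generating system (NADP⁺, isocitrate dehydrogenase, isocitric acid, MgSO4) in 0.1 M phosphate buffer at 37 °C. Samples taken at 0, 15, 30 and 60 min, quenched with ACN–methanol (2:1), freeze-dried, and analysed by RapidFire-MS against an internal standard.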

PC-3 [7] = assay: Biodistribution in human PC-3 cells xenografted mouse measured after 3 hrs by SPECT method; type: ADME, organism-based; conditions: in vivo
Method in brief: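 Mice carried subcutaneous PC-3 xenografts. Static whole-body SPECT scans of 30 min under 2% isoflurane were run at 1, 3 and 24 h p.i., then a 20 min double CT.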

PC-3 [8] = assay: Biodistribution in human PC-3 cells xenografted mouse measured after 3 hrs by PET method; type: ADME, organism-based; conditions: in vivo
Method in brief: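 Mice carried subcutaneous PC-3 xenografts (5 × 10⁶ cells, right flank), with tumors at 100–300 mm³. [18F]fluorocholine 5–7 MBq was given retro-orbitally.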

SMILES | pIC50 [2] | pIC50 [4] | remaining at 2 h, 2 µM [5] | remaining at 1 h, 2 µM [6] | Drug uptake (PC-3 [7]) | Drug uptake (PC-3 [8]) | pIC50 [1] | pIC50 [3]
OCC[N+]1(Cc2cccc(I)c2)CCCC1 | 4.55 | 5.06 | 66% | 90% |  |  | < 4.30 | < 4.30
CS(=O)(=O)[O-].OCC[N+]1(Cc2cccc([123I])c2)CCCC1 |  |  |  |  | Not Active |  |  | 
COc1c(I)cc(CC[N+](C)(C)CCO)cc1I | 4.28 |  |  |  |  |  | < 4.30 | < 4.30
OCC[N+]1(Cc2ccc(I)cc2)CCCC1 [listing 1 of 2 here] | 4.80 | 4.64 |  |  |  |  |  | 
OCC[N+]1(Cc2ccccc2I)CCCCC1 | 3.66 |  |  |  |  |  | < 4.30 | < 4.30
COc1ccc(CC[N+](C)(C)CCO)cc1I | 4.62 |  |  |  |  |  | < 4.30 | < 4.30
OCC[N+]1(CCc2ccc(I)cc2)CCCC1 | 4.72 | 4.54 | 98% | 96% |  |  | < 4.30 | < 4.30
C[N+](C)(C)CCO [CHOLINE] | 5.33 |  |  |  |  |  |  | 
C[N+](C)(CCCCO)CCc1ccc(I)s1 | 4.52 |  |  |  |  |  | < 4.30 | < 4.30
C[N+](C)(CCO)CCCCOc1ccc(-c2ccccc2)cc1I | 5.89 |  | 90% | 89% |  |  |  | 
C[N+](C)(CCO)CCCC#CI | 5.52 |  | 89% | 95% |  |  | < 4.30 | < 4.30
C[N+]1(C)CCOC(O)(c2ccc(-c3ccc(C4(O)C[N+](C)(C)CCO4)cc3)cc2)C1 (stereo not drawn) | 4.44 |  |  |  |  |  |  | 
C[N+](C)(CCO)Cc1ccc(I)cc1 | 3.89 | 3.89 |  |  |  |  | < 4.30 | < 4.30
C[N+](C)(CCO)CCOc1ccc(I)cc1 | 4.64 |  |  |  |  |  | < 4.30 | < 4.30
COc1ccc(CC[N+]23CCC(CC2)C(O)C3)cc1I (stereo not drawn) | 3.94 |  |  |  |  |  | < 4.30 | < 4.30
C[N+](C)(CCO)Cc1cccc(I)c1 | 3.88 | 4.60 |  |  |  |  | < 4.30 | < 4.30
C[N+]1(CCc2ccc(I)cc2)CCCC(O)C1 (stereo not drawn) | 3.97 |  |  |  |  |  | < 4.30 | < 4.30

SMILES | pIC50 [2] | pIC50 [4] | remaining at 2 h, 2 µM [5] | remaining at 1 h, 2 µM [6] | Drug uptake (PC-3 [7]) | Drug uptake (PC-3 [8]) | pIC50 [1] | pIC50 [3]
CCCCCCOc1ccc(CCC[N+](C)(C)CCO)cc1I | 6.39 | 5.68 | 60% | 93% |  |  |  | 
CC[N+](CC)(CCO)Cc1ccc(I)cc1 | 4.11 | 4.11 |  |  |  |  | < 4.30 | < 4.30
C[N+](C)(CCO)CCCCCCOc1cccnc1I | 5.85 |  | 86% | 86% |  |  | < 4.30 | < 4.30
OC1C[N+]2(Cc3ccccc3I)CCC1CC2 (stereo not drawn) | 3.80 |  |  |  |  |  | < 4.30 | < 4.30
C[N+](C)(CCO)CCCCCCOc1cccc(I)c1 | 7.36 |  | 83% | 85% |  |  | < 4.30 | < 4.30
C[N+]1(Cc2ccccc2I)CCCC(O)C1 (stereo not drawn) | 3.71 |  |  |  |  |  | < 4.30 | < 4.30
C[N+](C)(CCO)CCc1ccc(I)cc1 | 5.07 |  |  |  |  |  | < 4.30 | < 4.30
C[N+](C)(CCO)CCCCCCOc1cccc([123I])c1.[Br-] |  |  |  |  | Not Active |  |  | 
C[N+](C)(C[18F])CCO.[Cl-] |  |  |  |  |  | Not Active |  | 
C[N+](C)(CCO)CCCCCCOc1ccc(I)c([N+](=O)[O-])c1 | 6.85 |  | 89% | 92% |  |  | < 4.30 | < 4.30
OCC[N+]1(Cc2ccc(I)cc2)CCCC1 [listing 2 of 2 here] | 4.96 | 5.48 | 81% | 74% |  |  | < 4.30 | < 4.30
OCC[N+]1(CCOc2ccccc2I)CCCC1 | 5.33 |  | 81% | 78% |  |  | < 4.30 | < 4.30
OCC[N+]1(CCCCOc2ccccc2I)CCCC1 | 5.29 |  | 91% | 70% |  |  | < 4.30 | < 4.30
C[N+](C)(CCO)CCc1cccc(I)c1 | 5.92 | 6.11 | 80% | 100% |  |  | < 4.30 | < 4.30
OC1C[N+]2(CCc3ccc(I)cc3)CCC1CC2 (stereo not drawn) | 4.12 |  |  |  |  |  | < 4.30 | < 4.30
C[N+](C)(CCO)CCCCOc1ccccc1I | 4.96 |  | 91% | 54% |  |  | < 4.30 | < 4.30
Cc1ccc(OCCCC[N+](C)(C)CCO)c(I)n1 | 4.74 |  |  |  |  |  | < 4.30 | < 4.30

Continued by rising pIC50 [2], values first:

pIC50 [2] | pIC50 [4] | remaining at 2 h, 2 µM [5] | remaining at 1 h, 2 µM [6] | Drug uptake (PC-3 [7]) | Drug uptake (PC-3 [8]) | SMILES | pIC50 [1] | pIC50 [3]
3.04 |  |  |  |  |  | OCCN1CC[N+](CCO)(Cc2ccccc2I)CC1 | < 4.30 | < 4.30
3.56 |  |  |  |  |  | OCC[N+]1(Cc2ccc(I)cc2)CCOCC1 | < 4.30 | < 4.30
3.67 |  |  |  |  |  | C[N+](C)(CCO)Cc1ccccc1I | < 4.30 | < 4.30
4.37 |  |  |  |  |  | OCC[N+]1(Cc2ccccc2I)CCOCC1 | < 4.30 | < 4.30
4.44 |  |  |  |  |  | C[N+](C)(CCO)CCCCC#CI | < 4.30 | < 4.30
4.47 |  |  |  |  |  | COc1ccc(CCC[N+](C)(C)CCO)cc1I | < 4.30 | < 4.30
4.60 |  |  |  |  |  | C[N+](C)(CCO)CCOc1ccccc1I | < 4.30 | < 4.30
4.66 |  |  |  |  |  | C[N+](C)(CCO)CCOc1cccc(I)c1 | < 4.30 | < 4.30
4.70 |  |  |  |  |  | C[N+](C)(CF)CCO |  | 
4.74 |  |  |  |  |  | OCC[N+]1(CCOc2ccc(I)cc2)CCCC1 | < 4.30 | < 4.30
4.74 |  |  |  |  |  | OCC[N+]1(CCCCC#CI)CCCC1 | < 4.30 | < 4.30
4.82 |  |  |  |  |  | OCC[N+]1(CCOc2cccc(I)c2)CCCC1 | < 4.30 | < 4.30
5.00 |  | 86% | 86% |  |  | OCC[N+]1(CCc2ccc(I)s2)CCCC1 | < 4.30 | < 4.30
5.09 | 5.37 | 85% | 100% |  |  | CC[N+](CC)(CCO)Cc1ccccc1I | < 4.30 | < 4.30
5.68 | 5.77 | 85% | 82% |  |  | CCCCCCCCCCOc1ccc(CCC[N+](C)(C)CCO)cc1I |  | 
5.96 |  |  |  |  |  | C[N+](C)(CCCO)CCc1ccc(I)s1 | < 4.30 | < 4.30
6.04 |  | 91% | 79% |  |  | OCC[N+]1(CCCCCCOc2cccc(I)c2)CCCC1 | < 4.30 | < 4.30
6.35 |  | 89% | 86% |  |  | C[N+](C)(CCO)CCc1ccc(I)s1 | < 4.30 | < 4.30
